This is an account of results in ChEMBL document CHEMBL3352463, “Brain-penetrant, orally bioavailable microtubule-stabilizing small molecules are potential candidate therapeutics for Alzheimer's disease and related tauopathies” (J Med Chem, 2014).

Data set [1] is described as follows: Drug level in CD1 mouse plasma at 5 mg/kg, ip after 1 hr by LC-MS/MS system. It is filed as ADME, organism-based. Also noted: dose 5 mg/kg, route intraperitoneal. Put shortly:
(§1)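 2-month-old CD1 mice (about 20 g) given 5 mg/kg ip; brain and plasma sampled at 1 h. Hemispheres sonicated in 10 mM ammonium acetate pH 5.7 (1:2 w/v); plasma from EDTA blood spun 4500g, 10 min, 4 °C. Acetonitrile extraction, then UPLC-MS/MS in positive ESI MRM mode. Quantified against spiked standard curves at 0.005–5 μM in matching matrix.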

Data set [2] can be described thus: Ratio of drug level in brain to plasma in CD1 mouse at 5 mg/kg, ip after 1 hr by LC-MS/MS system.
The test system of data set [3] is QBI293. The data set is described as follows: Induction of microtubule stabilization in human QBI293 cells assessed as increase in acetylated alpha-tubulin at 1 uM after 4 hrs by ELISA relative to vehicle treated control. In kind it is cell-based. Put shortly:
(§2)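 QBI293 cells exposed to compound at 1 μM. Acetylated α-tubulin expressed as fold-change over vehicle-treated cells and over cells given 0.1 μM cevipabulin as positive control. Significance by two-tailed t-test.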

Data set [4] is described as follows: Drug level in CD1 mouse brain at 5 mg/kg, ip after 1 hr by LC-MS/MS system. In kind it is ADME, organism-based. Further details: dose 5 mg/kg, route intraperitoneal. Particulars: read-out: Drug uptake. In outline:
as §1

The subject of data set [5] is QBI293. The data set is described as follows: Induction of microtubule stabilization in human QBI293 cells assessed as increase in acetylated alpha-tubulin at 1 uM after 4 hrs by ELISA relative to 0.1 uM treated triazolopyrimidines cevipabulin. It is filed as cell-based. Put shortly:
as §2

Data set [6] can be described thus: Elimination half life in CD1 mouse brain at 5 mg/kg, ip after 1 hr by LC-MS/MS system. In kind it is ADME, organism-based. Further details: dose 5 mg/kg, route intraperitoneal. The note with it: read-out: beta t1/2 (converted). In outline:
(§3)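 Female? no—2-month-old CD1 mice (20 g average) given 5 mg/kg ip; plasma (EDTA blood, centrifuged 4500g, 10 min, 4 °C) and brain hemispheres (homogenized in 10 mM ammonium acetate pH 5.7) sampled over 16 h. Acetonitrile extraction, LC-MS/MS by MRM against spiked standard curves (0.005–5 μM). Half-life from elimination rate constant, slope of ln concentration vs time at 4, 8 and 16 h.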

Data set [7] deals with Mus musculus. The data set is described as follows: Induction of microtubule stabilization in wild type mouse assessed as increase in acetylated alpha-tubulin level in brain at 1 mg/kg, ip after 4 to 6 days. In kind it is functional, organism-based. Further details: dose 1 mg/kg. Put shortly:
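Wild-type mice (n = 3 per group) dosed 1 mg/kg ip once daily for 4 or 6 days; acetylated α-tubulin measured in brain homogenates, expressed relative to controls; significance by ANOVA with Dunnett's multiple comparison test.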

A short description of data set [8]: Elimination half life in CD1 mouse plasma at 5 mg/kg, ip after 1 hr by LC-MS/MS system. It is filed as ADME, organism-based. Further details: dose 5 mg/kg, route intraperitoneal. The note with it: read-out: beta t1/2 (converted). In outline: as §3
Data set [9] in a line: Ratio of AUC for free drug level in brain to plasma in CD1 mouse at 5 mg/kg, ip after 1 hr by LC-MS/MS system. In kind it is ADME, organism-based. Particulars: brain and plasma. Further details: dose 5 mg/kg, route intraperitoneal.
Data set [10] concerns the target ATP-dependent translocase ABCB1 (Homo sapiens, UniProt P08183). The data set is described as follows: Inhibition of human P-glycoprotein expressed in NCI/ADR-RES cells assessed as reduction of calcein-AM transport after 20 mins by fluorescence assay. In kind it is cell-based.
Data set [11] can be described thus: Ratio of AUC for drug level in brain to plasma in CD1 mouse at 5 mg/kg, ip after 1 hr by LC-MS/MS system. In kind it is ADME, organism-based. Also noted: dose 5 mg/kg, route intraperitoneal. Particulars: brain and plasma, read-out: Ratio AUC. Put shortly:
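2-month-old CD1 mice given 5 mg/kg ip; brain hemispheres (homogenized 1:2 w/v in 10 mM ammonium acetate pH 5.7) and EDTA plasma collected over a 16 h time course. Acetonitrile-precipitated supernatants quantified by LC-MS/MS (MRM, positive ESI) with spiked standard curves 0.005–5 μM.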

Data set [12] concerns QBI293. The data set is described as follows: Induction of microtubule stabilization in human QBI293 cells assessed as increase in acetylated alpha-tubulin at 100 nM after 4 hrs by immunofluorescence assay relative to control. It is filed as cell-based. Put shortly: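 QBI293 cells incubated 4 h with test compound (100 nM), colchicine (1 μM) or no compound; acetylated α-tubulin visualized by immunofluorescence to assess microtubule number/organization.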

Data set [13] is described as follows: Ratio of drug level in brain to plasma in CD1 mouse at 5 mg/kg, ip after 1 hr by LC-MS/MS system. Further details: dose 5 mg/kg, route intraperitoneal. In kind it is ADME, organism-based. Particulars: brain and plasma, read-out: BPR. In outline: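 CD1 mice (2 months, about 20 g) dosed 5 mg/kg ip; brain and plasma taken at 1 h. Each extracted with acetonitrile and measured by LC-MS/MS MRM against matrix standard curves (0.005–5 μM). Value is the brain concentration divided by the plasma concentration.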

Data set [14] deals with QBI293. The data set is described as follows: Induction of microtubule stabilization in human QBI293 cells assessed as increase in acetylated alpha-tubulin at 0.1 uM after 4 hrs by ELISA relative to vehicle treated control. It is filed as cell-based.

Activity calls are given as the source filed them. No cut-off for these calls is given here.

Sequence of ATP-dependent translocase ABCB1 (P08183 whole entry): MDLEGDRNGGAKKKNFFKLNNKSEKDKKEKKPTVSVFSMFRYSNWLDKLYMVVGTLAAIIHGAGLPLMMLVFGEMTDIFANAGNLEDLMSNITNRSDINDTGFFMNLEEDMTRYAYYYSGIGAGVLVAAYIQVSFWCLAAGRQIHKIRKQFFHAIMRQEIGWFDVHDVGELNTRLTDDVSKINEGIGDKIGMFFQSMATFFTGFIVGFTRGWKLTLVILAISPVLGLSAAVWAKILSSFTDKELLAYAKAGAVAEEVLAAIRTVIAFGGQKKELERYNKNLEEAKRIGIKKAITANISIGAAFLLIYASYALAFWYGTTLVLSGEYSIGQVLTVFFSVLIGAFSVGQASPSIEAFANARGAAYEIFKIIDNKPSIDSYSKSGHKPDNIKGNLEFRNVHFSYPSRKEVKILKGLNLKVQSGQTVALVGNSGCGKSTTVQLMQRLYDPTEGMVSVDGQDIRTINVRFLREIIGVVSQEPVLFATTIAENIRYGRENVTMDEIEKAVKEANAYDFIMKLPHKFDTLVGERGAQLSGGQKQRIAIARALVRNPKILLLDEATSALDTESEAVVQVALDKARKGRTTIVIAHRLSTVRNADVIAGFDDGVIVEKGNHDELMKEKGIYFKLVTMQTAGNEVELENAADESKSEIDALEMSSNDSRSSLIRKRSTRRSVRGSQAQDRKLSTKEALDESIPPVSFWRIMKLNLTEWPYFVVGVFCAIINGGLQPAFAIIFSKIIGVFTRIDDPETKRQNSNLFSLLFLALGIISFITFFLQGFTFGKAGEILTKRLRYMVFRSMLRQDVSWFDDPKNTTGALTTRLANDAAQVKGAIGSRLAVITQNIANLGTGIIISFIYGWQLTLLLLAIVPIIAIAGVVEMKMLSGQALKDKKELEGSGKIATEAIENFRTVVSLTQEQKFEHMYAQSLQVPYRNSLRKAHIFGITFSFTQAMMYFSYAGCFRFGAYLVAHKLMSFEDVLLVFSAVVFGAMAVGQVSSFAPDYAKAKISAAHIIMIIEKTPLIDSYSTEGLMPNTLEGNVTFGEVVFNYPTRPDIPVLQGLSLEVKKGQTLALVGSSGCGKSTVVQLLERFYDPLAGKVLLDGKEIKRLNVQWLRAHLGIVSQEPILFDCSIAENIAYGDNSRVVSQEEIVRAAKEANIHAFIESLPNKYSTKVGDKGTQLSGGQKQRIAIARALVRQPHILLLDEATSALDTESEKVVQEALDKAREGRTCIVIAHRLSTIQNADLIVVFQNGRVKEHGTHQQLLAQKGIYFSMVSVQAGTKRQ

Take `C[C@H](Nc1c(-c2c(F)cc(OCCCNc3ccccc3)cc2F)c(Cl)nc2ncnn12)C(F)(F)F`: the concentration at 1 h in data set [1] was determined as 75 nM; in [4], 120 nM. Also, in [2], the BPR was 1.6. The fold change (FC) in data set [3] amounted to 1.
Turning to `C[C@H](Nc1nc(-c2cnccn2)nc(Cl)c1-c1c(F)cc(OCCCN(C)C)cc1F)C(F)(F)F`, the concentration at 1 h in data set [1] was determined as 2500 nM; in data set [4] it was 860 nM. In addition, the figures for the fold change (FC) in [5] and in data set [3] were 0.5 and 4.1, respectively. Also, the BPR in data set [2] came out at 0.35.
Regarding `C[C@H](Nc1c(-c2c(F)cc(OCCCCl)cc2F)c(Cl)nc2ncnn12)C(F)(F)F`, the concentration at 1 h was 178 nM in data set [1] and 160 nM in data set [4]. Besides, the BPR in data set [2] was found to be 0.88. In addition, the fold change (FC) in data set [3] came out at 1.2.
On to `C[C@H](Nc1c(-c2c(F)cc(OCCCNCC(F)(F)F)cc2F)c(Cl)nc2ncnn12)C(F)(F)F`, for which the concentration at 1 h in data set [1] amounted to 160 nM; in data set [4], 230 nM. Besides, the values for the fold change (FC) in data set [5] and in data set [3] were 0.6 and 2.1, respectively. The BPR in [2] is 1.5.
On to `CC(C)Nc1nc2nccnc2c(Cl)c1-c1c(F)cc(F)cc1F`, for which the fold change (FC) in [3] is 1.
Take `C[C@H](Nc1nc(-c2cnccn2)nc(Cl)c1-c1c(F)cc(F)cc1F)C(F)(F)F`: the half-life in data set [6] and in data set [8] was 15 h in each case. Besides, the concentration at 1 h in data set [1] came out at 5000 nM; in data set [4] it was 2900 nM. Moreover, the outcome in [7] was Active. Also, the fold change (FC) in data set [5] was 0.9; in data set [3], 2.7. In addition, in data set [9], the Kp uu at 1 h was determined as 1.7. Moreover, the “inhibition (INH)” value in data set [10] is “Not Active”. Also, the Kp at 1 h in data set [11] is 0.72.
Consider `C/C1=C/C[C@@H](/C(C)=C/c2csc(C)n2)OC(=O)C[C@H](O)C(C)(C)C(=O)[C@H](C)[C@@H](O)[C@@H](C)CCC1` [EPOTHILONE D], for which the outcome in [12] was Active. The “inhibition (INH)” value in data set [10] is recorded as “Active”.
Regarding `CN(C)CCCOc1cc(F)c(-c2c(Cl)nc(-c3ccccn3)nc2NCC(F)(F)F)c(F)c1`, the fold change (FC) in data set [3] amounted to 0.9.
On the same count and under the same terms, next, `Cc1nnc(Cl)c(-c2c(F)cc(F)cc2F)c1-c1ccc(Cl)s1`: 1.3; `Cc1nnc(Cl)c(-c2c(F)cc(F)cc2F)c1-c1ccc(Cl)cc1`: 1.5.
Consider `COc1ccc(CCN(C)CCCC(C#N)(c2ccc(OC)c(OC)c2)C(C)C)cc1OC` (configuration not stated), for which the “inhibition (INH)” value in data set [10] is given as “Active”.
As to `C[C@H](Nc1nc(-c2ccccn2)nc(Cl)c1-c1c(F)cc(F)cc1F)C(F)(F)F`, the values for the concentration at 1 h in [1] and in [4] were 4300 nM and 1500 nM, respectively. Also, the fold change (FC) in data set [5] was found to be 0.9; in data set [3], 4.2.
Consider `C[C@H](Nc1c(-c2c(F)cc(OCCCO)cc2F)c(Cl)nc2ncnn12)C(F)(F)F`, for which the concentration at 1 h in data set [1] was found to be 29 nM; in data set [4] it was 78 nM. Also, the fold change (FC) in data set [5] turned out to be 1.2; in data set [3], 10.1. The BPR in data set [2] worked out at 2.8.
Consider `CC(C)c1cccc(C(C)C)c1N1C(=O)c2ccc(O)cc2C1=O`, for which the fold change (FC) in [3] amounted to 1.
For `C[C@H](Nc1c(-c2c(F)cc(OCCCNC(=O)C(C)(C)C)cc2F)c(Cl)nc2ncnn12)C(F)(F)F`, the figures for the concentration at 1 h in data set [1] and in data set [4] were 1500 nM and 170 nM, respectively. Also, the fold change (FC) in [5] was found to be 0.7; in data set [3], 2.4. Also, the Kp at 1 h in data set [13] was found to be 0.12.
Regarding `C[C@H](Nc1c(-c2c(F)cc(OCCCN(C)C)cc2F)c(Cl)nc2ncnn12)C(F)(F)F`, the concentration at 1 h in [1] came out at 4900 nM; in data set [4] it was 1300 nM. The outcome in data set [7] was Active. For the same compound, the results for the fold change (FC) in data set [5], in data set [3] and in data set [14] were 1.3, 9.1 and 2, respectively. The Kp uu at 1 h in [9] is 0.09. For the same compound, in [10], the “inhibition (INH)” value is recorded as “Not Active”. Further, the Kp at 1 h in data set [11] turned out to be 0.37.
For the compound `NS(=O)(=O)c1ccc(NC(NC(=O)c2ccc(Br)cc2)C(Cl)(Cl)Cl)cc1` (configuration not stated), the fold change (FC) in data set [3] was found to be 1.
Turning to `C[C@H](Nc1c(-c2c(F)cc(OCCCN3CCOCC3)cc2F)c(Cl)nc2ncnn12)C(F)(F)F`, the figures for the concentration at 1 h in data set [1] and in [4] were 1200 nM and 600 nM, respectively. For the same compound, the figures for the fold change (FC) in data set [5] and in data set [3] were 1.2 and 4.1, respectively. Further, the BPR in data set [2] is listed as 0.49.
In the case of `CC(C)Nc1c(-c2c(F)cc(F)cc2F)c(Cl)nc2nccnc12`, the fold change (FC) in data set [3] turned out to be 1.
The same measure, in the same setting: to `Fc1cc(F)c(-c2c(Cl)nc(-c3ccccn3)nc2NCC(F)(F)F)c(F)c1` belongs 1.6.
Take `C[C@H](Nc1c(-c2c(F)cc(F)cc2F)c(Cl)nc2ncnn12)C(F)(F)F`: the concentration at 1 h in data set [1] turned out to be 2800 nM; in [4] it was 2400 nM. For the same compound, the fold change (FC) turned out to be 0.4 in data set [5] and 1.3 in data set [3]. In addition, the BPR in data set [2] came out at 0.8.
Take `CC(=O)NCCCOc1cc(F)c(-c2c(Cl)nc3ncnn3c2N[C@@H](C)C(F)(F)F)c(F)c1`: the figures for the fold change (FC) in data set [5] and in [3] were 1.5 and 4.5, respectively.
As for `CNCCCOc1cc(F)c(-c2c(Cl)nc3ncnn3c2N[C@@H](C)C(F)(F)F)c(F)c1` [CEVIPABULIN], the result in [12] was Active. Also, the figures for the concentration at 1 h in data set [1] and in [4] were 2500 nM and 92 nM, respectively. Also, in data set [2], the BPR was found to be 0.037. In addition, in data set [10], the “inhibition (INH)” value is given as “Not Active”.
In the case of `Fc1cc(F)c(-c2c(Cl)nc(-c3cnccn3)nc2NCC(F)(F)F)c(F)c1`, in [3], the fold change (FC) is 1.5.
`COc1ccccc1N1CCN(C(=O)c2cc(=O)c3cc(C)cc(C)c3o2)CC1`: the fold change (FC) in [3] was 0.9.
Consider `C[C@H](Nc1c(-c2c(F)cc(OCCCN)cc2F)c(Cl)nc2ncnn12)C(F)(F)F`, for which the concentration at 1 h in [1] was 1300 nM; in data set [4] it was 40 nM. For the same compound, the fold change (FC) in data set [5] is 3.4; in data set [3] it was 26.5; in data set [14], 4.2. For the same compound, the BPR in data set [2] was determined as 0.03.
On to `C[C@H](Nc1c(-c2c(F)cc(OCCCF)cc2F)c(Cl)nc2ncnn12)C(F)(F)F`, for which the fold change (FC) in [3] is 1.4.
With `CC(=O)N(C)CCCOc1cc(F)c(-c2c(Cl)nc3ncnn3c2N[C@@H](C)C(F)(F)F)c(F)c1`, the concentration at 1 h in [1] is 200 nM; in data set [4] it was 20 nM. In addition, in data set [2], the BPR is listed as 0.15. In [3], the fold change (FC) stood at 1.3.
